Experiment [1] has as its system Aspergillus fumigatus. Nature of the experiment: Antifungal activity against Aspergillus fumigatus at 5 mg/ml after 24 to 48 hrs by agar diffusion technique. It counts as functional. The following applies: read-out: IZ. The essentials:
(§1)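 Clinical fungal or yeast isolates were seeded on malt extract agar (pH 5.4). 1 cm holes received 100 of test solution at 5 mg/ml in DMSO, with DMSO control holes and griseofulvin as the standard. Plates sat 1 h at 4 °C, then were incubated at 28 °C. Zone diameters were measured at 24–48 h.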
In general terms: Agar diffusion results depend on both activity and mobility in agar.

The test system of experiment [2] is Aspergillus fumigatus. Nature of the experiment: Ratio of compound to grisofulvin activity against Aspergillus fumigatus at 5 mg/ml after 24 to 48 hrs by agar diffusion technique. In kind it is functional.
Experiment [3] relates to Syncephalastrum racemosum. Kind of experiment: Antifungal activity against Syncephalastrum racemosum at 5 mg/ml after 24 to 48 hrs by agar diffusion technique. It counts as functional. The conditions noted are these: read-out: IZ. The essentials:
as §1

The subject of experiment [4] is Syncephalastrum racemosum. Nature of the experiment: Ratio of compound to grisofulvin activity against Syncephalastrum racemosum at 5 mg/ml after 24 to 48 hrs by agar diffusion technique. It counts as functional.
In experiment [5] the test system is Candida albicans. Kind of experiment: Antifungal activity against Candida albicans at 5 mg/ml after 24 to 48 hrs by agar diffusion technique. In kind it is functional. The conditions noted are these: read-out: IZ. In a few lines: as §1
In experiment [6] the test system is Candida albicans. Nature of the experiment: Ratio of compound to grisofulvin activity against Candida albicans at 5 mg/ml after 24 to 48 hrs by agar diffusion technique. It counts as functional.
Experiment [7] has as its system Geotrichum candidum. Nature of the experiment: Antifungal activity against Geotrichum candidum at 5 mg/ml after 24 to 48 hrs by agar diffusion technique. The conditions noted are these: read-out: IZ. It counts as functional. The essentials: as §1
Experiment [8] concerns Geotrichum candidum. Nature of the experiment: Ratio of compound to grisofulvin activity against Geotrichum candidum at 5 mg/ml after 24 to 48 hrs by agar diffusion technique. In kind it is functional.
In experiment [9] the test system is Staphylococcus aureus. Nature of the experiment: Antibacterial activity against Staphylococcus aureus at 5 mg/ml after 24 to 48 hrs by agar diffusion technique. In kind it is functional. The conditions noted are these: read-out: IZ. The essentials: (§2)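 Hole-plate diffusion on nutrient agar (pH 6.2) seeded with clinical bacterial isolates. 1 cm wells were filled with 100 of a 5 mg/ml DMSO solution, with DMSO-only control wells and amoxicilline as the reference. Plates were held at 4 °C for 1 h, then incubated at 37 °C. Inhibition zone diameter was read after 24–48 h.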

The test system of experiment [10] is Staphylococcus aureus. Kind of experiment: Ratio of compound to amoxicilline activity against Staphylococcus aureus at 5 mg/ml after 24 to 48 hrs by agar diffusion technique. In kind it is functional.
Experiment [11] concerns Bacillus subtilis. Kind of experiment: Antibacterial activity against Bacillus subtilis at 5 mg/ml after 24 to 48 hrs by agar diffusion technique. The following applies: read-out: IZ. It counts as functional. The essentials: as §2
Experiment [12] has as its system Bacillus subtilis. Kind of experiment: Ratio of compound to amoxicilline activity against Bacillus subtilis at 5 mg/ml after 24 to 48 hrs by agar diffusion technique. It counts as functional.
Experiment [13] deals with Escherichia coli. Nature of the experiment: Antibacterial activity against Escherichia coli at 5 mg/ml after 24 to 48 hrs by agar diffusion technique. In kind it is functional. The following applies: read-out: IZ. The essentials: as §2
Experiment [14] deals with Escherichia coli. Kind of experiment: Ratio of compound to amoxicilline activity against Escherichia coli at 5 mg/ml after 24 to 48 hrs by agar diffusion technique. It counts as functional.
Experiment [15] has as its system Pseudomonas aeruginosa. Kind of experiment: Antibacterial activity against Pseudomonas aeruginosa at 5 mg/ml after 24 to 48 hrs by agar diffusion technique. In kind it is functional. The following applies: read-out: IZ. In a few lines: as §2
Experiment [16] relates to Pseudomonas aeruginosa. Kind of experiment: Ratio of compound to amoxicilline activity against Pseudomonas aeruginosa at 5 mg/ml after 24 to 48 hrs by agar diffusion technique. In kind it is functional.
Experiment [17] has as its system Aspergillus fumigatus. Nature of the experiment: Antifungal activity against Aspergillus fumigatus after 24 to 48 hrs by serial dilution technique. It counts as functional. The essentials: (§3)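 MIC by serial dilution: DMSO solutions started at a maximum of 500 and were diluted twofold in succession. Each dilution was inoculated with the test organism, and inhibition zones were measured by agar diffusion.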

In experiment [18] the test system is Candida albicans. Nature of the experiment: Antifungal activity against Candida albicans after 24 to 48 hrs by serial dilution technique. In kind it is functional. The essentials: as §3
The subject of experiment [19] is Staphylococcus aureus. Nature of the experiment: Antibacterial activity against Staphylococcus aureus after 24 to 48 hrs by serial dilution technique. It counts as functional. In a few lines:
as §3

In experiment [20] the test system is Aspergillus fumigatus. Kind of experiment: Antifungal activity against Aspergillus fumigatus assessed as reduction in size of all morphological features by microscopy. In kind it is functional, organism-based. In a few lines: (§4)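 Agar cultures exposed to 100 of compound were examined directly by phase-contrast or bright-field microscopy with video-camera image analysis, at ×400 for multicellular and ×1000 for unicellular fungi.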

The subject of experiment [21] is Aspergillus fumigatus. Nature of the experiment: Antifungal activity against Aspergillus fumigatus assessed as appearance of chlamydospore at 100 uL by microscopy. In kind it is functional, organism-based. The essentials:
as §4

Experiment [22] has as its system Candida albicans. Nature of the experiment: Antifungal activity against Candida albicans assessed as appearance of elongated and swollen cells at 100 uL by microscopy. In kind it is functional, organism-based. In a few lines: as §4
Experiment [23] has as its system Aspergillus fumigatus. Nature of the experiment: Antifungal activity against Aspergillus fumigatus assessed as shrinking of cell membrane by transmission electron microscopy. It counts as functional, organism-based. The essentials:
(§5)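 Treated A. fumigatus and C. albicans were fixed, dehydrated and stained. Ultrastructure was then examined by transmission electron microscopy at 80 kV and 25,000 magnification.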

For experiment [24], the system named is Candida albicans. Nature of the experiment: Antifungal activity against Candida albicans assessed as shrinking of cell membrane by transmission electron microscopy. In kind it is functional, organism-based. The essentials: as §5
In experiment [25] the test system is Aspergillus fumigatus. Nature of the experiment: Antifungal activity against Aspergillus fumigatus assessed as distortion of cellular sub-organs by transmission electron microscopy. It counts as functional, organism-based. The essentials:
as §5

The subject of experiment [26] is Candida albicans. Nature of the experiment: Antifungal activity against Candida albicans assessed as distortion of cellular sub-organs by transmission electron microscopy. It counts as functional, organism-based. The essentials: as §5
Experiment [27] relates to Aspergillus fumigatus. Nature of the experiment: Antifungal activity against Aspergillus fumigatus assessed as aggregation of lysed mitochondria by transmission electron microscopy. It counts as functional, organism-based. In a few lines:
as §5

The subject of experiment [28] is Candida albicans. Kind of experiment: Antifungal activity against Candida albicans assessed as aggregation of lysed mitochondria by transmission electron microscopy. It counts as functional, organism-based. The essentials: as §5
The subject of experiment [29] is Aspergillus fumigatus. Kind of experiment: Antifungal activity against Aspergillus fumigatus assessed as increase in thickness of hyphal cell wall and cell membrane by transmission electron microscopy. It counts as functional, organism-based. In a few lines:
as §5

The test system of experiment [30] is Candida albicans. Kind of experiment: Antifungal activity against Candida albicans assessed as increase in thickness of hyphal cell wall and cell membrane by transmission electron microscopy. In kind it is functional, organism-based. In a few lines:
as §5

The subject of experiment [31] is Candida albicans. Nature of the experiment: Antifungal activity against Candida albicans assessed as occurrence of cellular aggregation by microscopy. It counts as functional, organism-based. In a few lines:
as §4

In brackets after ≈: the same amount, converted by molar mass. Activity calls are given as the source filed them.

As to `CC(=N\NC(=O)c1oc2ccccc2c1C)/C(=N/Nc1ccc([N+](=O)[O-])cc1)N1CCCCC1`, the zone of inhibition at 5000 µg/mL worked out at 32 mm in experiment [1]; 22 mm in [3]; 18 mm in experiment [5]; 12 mm in [7]; 26 mm in experiment [9]; 20 mm in [11]. Moreover, the zone of inhibition at 5000 µg/mL in experiment [13] amounted to 20 mm; in experiment [15], 7 mm. For the same molecule, the Ratio amounted to 1.28 in experiment [2]; 1.16 in [4]; 1.8 in [6]; 1.2 in experiment [8]; 0.87 in experiment [10]; 0.83 in experiment [12]. For the same molecule, the values for the Ratio in experiment [14] and in [16] were 0.71 and 0.35, respectively. The minimal inhibitory concentration (MIC) came out at 25 µg/mL (≈ 54.1 µM) in experiment [17], 75 µg/mL (≈ 162 µM) in experiment [18] and 75 µg/mL (≈ 162 µM) in [19]. Further, the outcome in experiment [20], in experiment [21], in experiment [22], in [23], in [24] and in experiment [25] was Active. The outcome in experiment [26], in experiment [27], in experiment [28], in experiment [29] and in [30] was Active.
As to `COC1=CC(=O)C[C@@H](C)[C@]12Oc1c(Cl)c(OC)cc(OC)c1C2=O` [GRISEOFULVIN], the MIC in [17] was determined as 50 µg/mL (≈ 142 µM); in [18], 75 µg/mL (≈ 213 µM). For the same molecule, the outcome in [31] was Active.

A word on the MIC: it is the smallest concentration in the dilution series that meets the test's criterion for growth inhibition. A low value points to a more susceptible organism.

(Values after ChEMBL document CHEMBL1154310, “Stereoselective synthesis and antimicrobial activity of benzofuran-based (1E)-1-(piperidin-1-yl)-N2-arylamidrazones” (2009).)
